How the values were obtained:
[1] = system: Simian immunodeficiency virus; experiment: Concentration required to inhibit the viral (SIV mac251) cytopathic effect by 50% in MT-4 cells.; assay type: functional, organism-based, MT4; conditions: Simian immunodeficiency virus, mac251, MT4
In short: (§1)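 Virus-infected MT-4 cells cultured with serial compound dilutions; viability measured 5 days after infection by MTT tetrazolium colorimetric read-out. The value is the concentration protecting 50% of cells from viral cytopathic effect. Averages ± SD from at least two independent experiments. HIV-2 and SIV stocks came from infected MT-4 culture supernatants.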

[2] = system: Human immunodeficiency virus 2; experiment: Concentration required to inhibit the viral (HIV-2 ROD) cytopathic effect by 50% in MT-4 cells.; assay type: functional, organism-based, MT4; conditions: Human immunodeficiency virus 2, MT4; in short: as §1
C3H/3T3 [3] = experiment: Tested for inhibitory concentration against MSV-Induced transformation of C3H/3T3 embryo murine fibroblast in vitro; assay type: functional, cell-based; conditions: Mus musculus
In short: (§2)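 C3H/3T3 cells seeded at 20 000 cells/mL and incubated 24 h, then infected with 80 focus-forming units of MSV for 120 min. Medium was then replaced with fresh medium containing test compound. Transformation was scored microscopically after 6 days.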

MT4 [4] = experiment: (§3) Concentration that reduced the MT-4 cell viability by 50%.; assay type: functional, Homo sapiens; conditions: Homo sapiens, MT4
In short: (§4)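 Mock-infected MT-4 cells, run in parallel with the antiviral assay, were exposed to compound. Viability on day 5 was read by MTT colorimetry. The value is the concentration lowering viability by 50%. Averages ± SD from at least two independent experiments.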

[5] = system: Human immunodeficiency virus 1; experiment: Concentration required to inhibit the viral (HIV-1 IIIB strain) cytopathic effect by 50% in MT-4 cells.; assay type: functional, organism-based; conditions: Human immunodeficiency virus 1, MT4; in short: as §1
[6] = system: Human immunodeficiency virus 1; experiment: Concentration required to inhibit the viral (HIV-1 NNRTI resistant strain) cytopathic effect by 50% in MT-4 cells.; assay type: functional, organism-based; conditions: Human immunodeficiency virus 1, MT4
In short: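 MT-4 cells infected with HIV-1(III_B)-derived strain S0561945 (K103N + Y181C RT mutations, NNRTI-resistant). Cultured with varying compound concentrations; viability read on day 5 post-infection by MTT tetrazolium colorimetry. Value is the concentration giving 50% protection against virus-induced cytopathic effect. Cytotoxicity measured in parallel on mock-infected cells at day 5. Averages ± SD from at least two independent experiments.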

C3H/3T3 [7] = experiment: Tested for minimum inhibitory concentration against MSV-Induced transformation of C3H/3T3 embryo murine fibroblast in vitro; assay type: functional; conditions: Mus musculus; in short: as §2
[8] = system: Human immunodeficiency virus 1; experiment: Concentration required to inhibit the viral (HIV-1 NL4.3 strain) cytopathic effect by 50% in MT-4 cells.; assay type: functional, organism-based; conditions: Human immunodeficiency virus 1, MT4; in short: as §1
[9] = target: Human immunodeficiency virus type 1 reverse transcriptase (Human immunodeficiency virus 1) (UniProt Q72547); experiment: Tested for the concentration required to inhibit recombinant HIV-1 reverse transcriptase using polyrC.oligodG as the template primer
In short: (§5)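 Recombinant HIV-1 RT assay. Template primer and labelled substrate were poly(rA).oligo(dT) with [³H]dTTP, or poly(rC).oligo(dG) with [³H]dGTP. Each radiolabelled dNTP was at 2.5 μM final in the reaction mixture.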

[10] = target: Human immunodeficiency virus type 1 reverse transcriptase (Human immunodeficiency virus 1) (UniProt Q72547); experiment: Tested for the concentration required to inhibit recombinant HIV-1 reverse transcriptase using polyrA.oligodT as the template primer; in short: as §5
MT4 [11] = experiment: as §3; assay type: functional, cell-based; conditions: Homo sapiens; in short: as §4

SMILES | IC50 [1] | IC50 [2] | IC50 (C3H/3T3 [3]) | CC50 (MT4 [4]) | IC50 [5] | IC50 [6] | MIC (C3H/3T3 [7]) | IC50 [8] | Concentration [9] | Concentration [10] | CC50 (MT4 [11])
Cc1nc(S)n(Nc2cccc(Cl)c2)c1-c1ccccc1 | 8.2 µM | 8.11 µM | 38 µM | 66.7 µM | 6.39 µM | 9.72 µM | > 63.3 µM | 8.99 µM | – | – | –
Cc1ccc(NN2C(S)=NC(C)C2c2ccccc2)cc1C (stereo not drawn) | 10.3 µM | > 55.6 µM | > 64.6 µM | 55.6 µM | 9.3 µM | > 55.6 µM | > 64.6 µM | 3.54 µM | – | – | –
Cc1cccc(NN2C(S)=NC(C)C2c2ccccc2)c1 (stereo not drawn) | 6.5 µM | > 35.7 µM | > 67.7 µM | 88.2 µM | 1.56 µM | 26.1 µM | > 67.7 µM | 2.17 µM | 105 µM | 125 µM | –
CCC1N=C(S)N(Nc2cccc(Cl)c2)C1c1ccccc1 (stereo not drawn) | 3.88 µM | > 39 µM | > 12.1 µM | 39 µM | 9.06 µM | > 39 µM | > 12.1 µM | > 39 µM | – | – | –
Cc1nc(S)n(Nc2cccc(Cl)c2)c1-c1cccc(Cl)c1 | 1.22 µM | 3.91 µM | > 11.4 µM | 30.9 µM | 5 µM | 1.86 µM | > 11.4 µM | 2.48 µM | – | – | –
CC(=O)c1ccc(C)cc1NC(C(N)=O)c1c(Cl)cccc1Cl (stereo not drawn) [LOVIRIDE] | > 10 µM | > 10 µM | – | – | 0.014 µM | > 10 µM | – | 0.006 µM | – | – | > 10 µM

Reference: ChEMBL document CHEMBL1144865, “N-aminoimidazole derivatives inhibiting retroviral replication via a yet unidentified mode of action” (J Med Chem, 2003)
